# Key:
# [1] = Lipophilicity, logD of the compound at pH 7.4 by UPHLC analysis; assay type: physicochemical; details: buffer
# [2] = Drug uptake in C57BL/6J Jcl mouse assessed as plasma concentration at 0.3 mg/kg, po measured after 60 mins by LC-MS/MS analysis; assay type: ADME, organism-based; details: read-out: Drug uptake
# Summary of the method: (§1)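 Male C57BL/6J Jcl mice, 8 weeks old, given a single oral dose as a suspension in 0.5% methylcellulose at 10 mL/kg. Plasma and brain hemispheres collected 60 min post-dose (n = 4 per group). Levels measured by LC/MS/MS.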
# [3] = Drug uptake in C57BL/6J Jcl mouse assessed as brain concentration at 0.3 mg/kg, po measured after 60 mins by LC-MS/MS analysis; assay type: ADME, organism-based; details: read-out: Drug uptake; summary of the method: as §1
# [4] = Aqueous solubility of the compound in pH 6.8 JP2 fluid measured after 18 hrs by shake flask method based UHPLC analysis; assay type: physicochemical
# [5] = Drug uptake in C57BL/6J Jcl mouse assessed as brain concentration at 0.1 mg/kg, po measured after 60 mins by LC-MS/MS analysis; assay type: ADME, organism-based; details: read-out: Drug uptake; summary of the method: as §1
# [6] = Drug uptake in C57BL/6J Jcl mouse assessed as brain concentration at 3 mg/kg, po measured after 60 mins by LC-MS/MS analysis; assay type: ADME, organism-based; details: read-out: Drug uptake; summary of the method: as §1
# [7] = Drug uptake in C57BL/6J Jcl mouse assessed as plasma concentration at 1 mg/kg, po measured after 60 mins by LC-MS/MS analysis; assay type: ADME, organism-based; details: read-out: Drug uptake; summary of the method: as §1
# [8] = Drug uptake in C57BL/6J Jcl mouse assessed as plasma concentration at 0.1 mg/kg, po measured after 60 mins by LC-MS/MS analysis; assay type: ADME, organism-based; details: read-out: Drug uptake; summary of the method: as §1
# [9] = Drug uptake in C57BL/6J Jcl mouse assessed as brain concentration at 10 mg/kg, po measured after 60 mins by LC-MS/MS analysis; assay type: ADME, organism-based; details: read-out: Drug uptake; summary of the method: as §1
# [10] = Drug uptake in C57BL/6J Jcl mouse assessed as plasma concentration at 10 mg/kg, po measured after 60 mins by LC-MS/MS analysis; assay type: ADME, organism-based; details: read-out: Drug uptake; summary of the method: as §1
# [11] = Drug uptake in C57BL/6J Jcl mouse assessed as brain concentration at 1 mg/kg, po measured after 60 mins by LC-MS/MS analysis; assay type: ADME, organism-based; details: read-out: Drug uptake; summary of the method: as §1
# [12] = Drug uptake in C57BL/6J Jcl mouse assessed as plasma concentration at 3 mg/kg, po measured after 60 mins by LC-MS/MS analysis; assay type: ADME, organism-based; details: read-out: Drug uptake; summary of the method: as §1
SMILES,logD [1],also measured
Cc1cc(COC2CN(C(=O)[C@H]3C[C@]4(COC(=O)N4)C3)C2)ccc1Cl,2.4,
CC(Oc1ccc(F)cc1Cl)C1CCN(C(=O)[C@H]2C[C@]3(COC(=O)N3)C2)CC1 (stereo partly specified),2.8,
O=C1N[C@]2(CO1)C[C@H](C(=O)N1CC(OCc3ccc(C(F)(F)F)c(C(F)(F)F)c3)C1)C2,2.5,
O=C1CC[C@@H](CCC(=O)N2CCC(COc3ccc(F)cc3Cl)CC2)N1,2.7,
CCC(Oc1ccc(F)cc1Cl)C1CCN(C(=O)[C@H]2C[C@]3(COC(=O)N3)C2)CC1 (stereo partly specified),3.1,
Cc1ccc(COC2CN(C(=O)[C@H]3C[C@]4(COC(=O)N4)C3)C2)cc1Cl,2.3,concentration at 1 h [2]: 62 ng/mL; concentration at 1 h [3]: 99 ng/g; solubility thermodynamic at 18 h [4]: 330 µg/mL; concentration at 1 h [5]: 31 ng/g; concentration at 1 h [6]: 322 ng/g; concentration at 1 h [7]: 163 ng/mL; concentration at 1 h [8]: 17 ng/mL; concentration at 1 h [9]: 711 ng/g; concentration at 1 h [10]: 1520 ng/mL; concentration at 1 h [11]: 169 ng/g; concentration at 1 h [12]: 457 ng/mL

# Continued, in another order:
logD [1],SMILES,also measured
3,O=C1CCC(CCC(=O)N2CCC(COc3ccc(F)cc3Cl)CC2)N1 (stereo unspecified),
2.5,O=C1N[C@]2(CO1)C[C@H](C(=O)N1CC(OCc3ccc(Cl)cc3Cl)C1)C2,
2.4,O=C1N[C@]2(CO1)C[C@H](C(=O)N1CC(OCc3ccc(C(F)(F)F)c(Cl)c3)C1)C2,
3.1,O=C1CCC2(CCCN(C(=O)N3CCC(COc4ccc(F)cc4Cl)CC3)C2)N1 (stereo unspecified),
2.7,O=C1CCC(COC(=O)N2CCC(COc3ccc(F)cc3Cl)CC2)N1 (stereo unspecified),
2.6,O=C1N[C@]2(CO1)C[C@H](C(=O)N1CCC(COc3ccc(F)cc3Cl)CC1)C2,
3,O=C1COc2ncc(C(=O)N3CCC(COc4ccc(F)cc4Cl)CC3)cc2N1,
2.7,O=C1COCC(CCC(=O)N2CCC(COc3ccc(F)cc3Cl)CC2)N1 (stereo unspecified),
2.7,O=C1CC[C@H](CCC(=O)N2CCC(COc3ccc(F)cc3Cl)CC2)N1,

# From ChEMBL document CHEMBL4808222, “Design and Synthesis of Novel Spiro Derivatives as Potent and Reversible Monoacylglycerol Lipase (MAGL) Inhibitors: Bioisosteric Transformation from 3-Oxo-3,4-dihydro-2H-benzo[b][1,4]oxazin-6-yl Moiety” (J Med Chem, 2021)
